ChEMBL document CHEMBL1125497, “Synthesis and anticonvulsant activity of enaminones” (J Med Chem, 1992)

Experiments:
Rattus norvegicus [1] = test: Average seizure score for the rat cornea 0.5 hr after intraperitoneal administration of 0 mg/Kg of compound; assay type: functional
Summary of the method: (§1)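 Sprague-Dawley rats (85–95 g initial weight) kindled by corneal stimulation (4 s, 8 mA) twice daily for 5 to 6 days, then once daily until 10 consecutive stage 5 seizures. Butacaine sulfate 1% applied to the cornea as a topical anaesthetic. After a vehicle shock and a 2-day shock-free period, drug given ip, then a single shock at the time of peak effect. Scored on the modified Racine scale (0–5).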

[2] = Dose protecting 50% of the mice from tonic hind limb extension at the time of […] after ip administration.; assay type: functional; conditions: Mus musculus, Hindlimb
Summary of the method: (§2)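 Phase II quantification in CF1 male mice (ca. 24–34 g), dosing ip or po in 0.5% methylcellulose suspension. ED50 is protection from tonic hind limb extension in MES. TD50 is rotorod neurotoxicity. Both were read at time of peak effect and derived by Litchfield–Wilcoxon with 95% confidence limits.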

[3] = Dose elevating electroshock induced seizure by 20% in CF1 mice after ip administration.; assay type: functional, Mus musculus
Summary of the method: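 In CF1 male mice (ca. 24–34 g), compound was given ip in 0.5% methylcellulose. The current giving hind limb extension in 50% of mice was found by the up-and-down method, with 15–25 mice per group and a vehicle control group run with each experimental group. At least three doses were tested. The dose raising threshold current by 20% was taken from a plot of dose against % threshold increase.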

Rattus norvegicus [4] = test: Intraperitoneal dose (15 mg/Kg) reducing rat corneal kindling 0.5 hr after administration.; assay type: functional; summary of the method: as §1
Rattus norvegicus [5] = test: Average seizure score for the rat cornea 0.5 hr after intraperitoneal administration of 30 mg/Kg of compound; assay type: functional; summary of the method: as §1
Rattus norvegicus [6] = test: Intraperitoneal dose (0 mg/Kg) reducing rat corneal kindling 0.5 hr after administration.; assay type: functional; summary of the method: as §1
[7] = Time of peak anticonvulsant effect in CF1 MICE after ip administration.; assay type: functional, Mus musculus
Summary of the method: (§3)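 Male CF1 mice (ca. 24–34 g), compound in 0.5% methylcellulose suspension given ip or po; time (h) at which MES protection (against tonic hind limb extension) peaked was recorded and used for ED50 determination.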

Rattus norvegicus [8] = test: Intraperitoneal dose (25 mg/Kg) reducing rat corneal kindling 0.5 hr after administration.; assay type: functional; summary of the method: as §1
Rattus norvegicus [9] = test: Average seizure score for the rat cornea 0.5 hr after intraperitoneal administration of 15 mg/Kg of compound; assay type: functional; summary of the method: as §1
Rattus norvegicus [10] = test: Intraperitoneal dose (30 mg/Kg) reducing rat corneal kindling 0.5 hr after administration.; assay type: functional; summary of the method: as §1
Rattus norvegicus [11] = test: Intraperitoneal dose (20 mg/Kg) reducing rat corneal kindling 0.5 hr after administration.; assay type: functional; summary of the method: as §1
[12] = Time of peak neurotoxic effect in CF1 MICE after ip administration.; assay type: ADME, organism-based; conditions: mouse, in vivo
Summary of the method: (§4)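 Male CF1 mice (ca. 24–34 g), compound ip in 0.5% methylcellulose suspension; neurological deficit assessed by rotorod test, time (h) of peak neurotoxic effect recorded for TD50 determination.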

Rattus norvegicus [13] = test: Average seizure score for the rat cornea 0.5 hr after intraperitoneal administration of 20 mg/Kg of compound; assay type: functional; summary of the method: as §1
[14] = Dose showing neurotoxicity in 50% of the at the time of peak neurotoxic effect in CF1 MICE after ip administration.; assay type: toxicity, organism-based; conditions: CF1, mouse, in vivo
Summary of the method: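 CF1 male mice (ca. 24–34 g), dosed ip in 0.5% methylcellulose suspension. Neurotoxicity measured by the rotorod test at the time of peak neurotoxic effect. TD50 and confidence limits by the Litchfield-Wilcoxon method.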

[15] = Antiepileptic activity in male CF1 mice 30 min after administration measured in maximum electroshock seizure(MES) test at a dose of 100 mg/kg (no. of animals treated /protected); activity value is 2/3; assay type: functional, Mus musculus
[16] = Time of peak neurotoxic effect in CF1 mice; assay type: ADME; conditions: mouse, in vivo; summary of the method: as §4
[17] = Antiepileptic activity in male CF1 mice 30 min after administration measured in subcutaneous pentylenetetrazole (scMet) test at a dose of 300 mg/kg (no. of animals treated /protected); activity value is 0/1; assay type: functional, Mus musculus
[18] = Oral dose producing neurotoxic effects in 50% of rats; assay type: ADME, organism-based; conditions: rat, in vivo
Summary of the method: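 Phase VI screen in male Sprague-Dawley rats dosed orally. MES protection and rotorod toxicity were scored as animals responding over animals tested at 0.25, 0.5, 1, 2 and 4 h.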

[19] = Anticonvulsant activity administered intraperitoneally in CF1 mice is the ability to protect the mice from MES(maximal electroshock seizure).; assay type: functional; conditions: Mus musculus, ip
[20] = Antiepileptic activity in male CF1 mice 30 min after administration measured in neurological toxicity (Tox) test at a dose of 100 mg/kg (no. of animals treated /protected); activity value is 0/8; assay type: functional, Mus musculus
[21] = Dose producing neurotoxic effects in 50% of the CF1 mice after intraperitoneal administration.; assay type: functional; conditions: Mus musculus, ip; read-out: ED50 (the source's name); summary of the method: as §2
[22] = Antiepileptic activity in male CF1 mice 4 hr after administration measured in maximum electroshock seizure(MES) test at a dose of 100 mg/kg (no. of animals treated /protected); activity value is 0/3; assay type: functional, Mus musculus
[23] = Protective index was measured as TD50/ED50; assay type: ADME; conditions: read-out: PI
[24] = Antiepileptic activity in male CF1 mice 4 hr after administration measured in neurological toxicity (Tox) test at a dose of 100 mg/kg (no. of animals treated /protected); activity value is 0/4; assay type: functional, Mus musculus
[25] = Time of peak anticonvulsant effect in CF1 mice; assay type: functional, Mus musculus; summary of the method: as §3
[26] = Antiepileptic activity in male CF1 mice 30 min after administration measured in subcutaneous pentylenetetrazole (scMet) test at a dose of 100 mg/kg (no. of animals treated /protected); activity value is 0/1; assay type: functional, Mus musculus
[27] = Antiepileptic activity in male CF1 mice 4 hr after administration measured in subcutaneous pentylenetetrazole (scMet) test at a dose of 100 mg/kg (no. of animals treated /protected); activity value is 0/1; assay type: functional, Mus musculus
[28] = Antiepileptic activity in male CF1 mice 4 hr after administration measured in subcutaneous pentylenetetrazole (scMet) test at a dose of 300 mg/kg (no. of animals treated /protected); activity value is 0/1; assay type: functional, Mus musculus
[29] = Antiepileptic activity in male CF1 mice 4 hr after administration measured in neurological toxicity (Tox) test at a dose of 300 mg/kg (no. of animals treated /protected); activity value is 0/2; assay type: functional, Mus musculus
[30] = Antiepileptic activity in male CF1 mice 4 hr after administration measured in maximum electroshock seizure(MES) test at a dose of 300 mg/kg (no. of animals treated /protected); activity value is 0/1; assay type: functional, Mus musculus
[31] = Antiepileptic activity in male CF1 mice 30 min after administration measured in maximum electroshock seizure(MES) test at a dose of 300 mg/kg (no. of animals treated /protected); activity value is 1/1; assay type: functional, Mus musculus
[32] = Antiepileptic activity in male CF1 mice 30 min after administration measured in neurological toxicity (Tox) test at a dose of 300 mg/kg (no. of animals treated /protected); activity value is 0/4; assay type: functional, Mus musculus
[33] = Dose at which anticonvulsant activity was observed in mice; assay type: functional, Mus musculus
[34] = Antiepileptic activity in male CF1 mice 30 min after administration measured in maximum electroshock seizure(MES) test at a dose of 300 mg/kg (no. of animals treated /protected); activity value is 0/1; assay type: functional, Mus musculus
[35] = Antiepileptic activity in male CF1 mice 4 hr after administration measured in maximum electroshock seizure(MES) test at a dose of 300 mg/kg (no. of animals treated /protected); activity value is 1/1; assay type: functional, Mus musculus
[36] = Antiepileptic activity in male CF1 mice 4 hr after administration measured in subcutaneous pentylenetetrazole (scMet) test at a dose of 300 mg/kg; activity value is 0/1; assay type: functional, Mus musculus
[37] = Antiepileptic activity in male CF1 mice 4 hr after administration measured in subcutaneous pentylenetetrazole (scMet) test at a dose of 100 mg/kg; activity value is 0/1; assay type: functional, Mus musculus
[38] = Antiepileptic activity in male CF1 mice 30 min after administration measured in maximum electroshock seizure(MES) test at a dose of 100 mg/kg (no. of animals treated /protected); activity value is 1/3; assay type: functional, Mus musculus
[39] = Antiepileptic activity in male CF1 mice 30 min after administration measured in neurological toxicity (Tox) test at a dose of 300 mg/kg (no. of animals treated /protected); activity value is 1/4; assay type: functional, Mus musculus
Rattus norvegicus [40] = test: Dose reducing the seizure severity in rat cornea 0.5 hr after peroral administration.; assay type: functional; conditions: po
Summary of the method: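 Sprague-Dawley rats (85–95 g initial) were kindled with 4 s, 8 mA corneal stimulations (butacaine anesthesia) to 10 consecutive stage 5 seizures. After a vehicle shock and a 2-day shock-free period, test drug was given ip or po and a single shock applied at time of peak effect. Seizures were scored on a modified Racine 0–5 scale. ED50 is the dose reducing severity by 50% (Litchfield–Wilcoxon).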

SMILES | Activity [15] | TPE [16] | Activity [17] | TD50 [18] [mg/kg] | Activity [20] | Activity [22] | Activity [24] | TPE [25] | Activity [26] | Activity [27] | Activity [28] | Activity [29] | Activity [30] | Activity [31] | Activity [32] | Dose [33] | further results
CCC1(c2ccccc2)C(=O)NC(=O)NC1=O [PHENOBARBITAL] | – | – | – | – | – | – | – | – | – | – | – | – | – | – | – | – | Average seizure score (Rattus norvegicus [1]): 5; ED50 [2]: 18 mg/kg; Dose [3]: 3 mg/kg; Reduction (Rattus norvegicus [4]): 47%; Average seizure score (Rattus norvegicus [5]): 1.3; Reduction (Rattus norvegicus [6]): 0%; TPE [7]: 1; Reduction (Rattus norvegicus [8]): 70%; Average seizure score (Rattus norvegicus [9]): 2.7; Reduction (Rattus norvegicus [10]): 74%; Reduction (Rattus norvegicus [11]): 68%; TPE [12]: 1; Average seizure score (Rattus norvegicus [13]): 1.7; TD50 [14]: 92 mg/kg
CC1(C)CC(O)=C/C(=N\c2ccccc2)C1 | 2 | 0.5 | 0 | > 250 | 0 | 0 | 0 | 0.5 | 0 | 0 | 0 | 0 | 0 | 1 | 0 | <=100 mg kg-1 | ED50 [19]: 109 mg/kg; TD50 [21]: 233 mg/kg; selectivity ratio [23]: 2.1
COC(=O)C1C(=O)C=C(NNc2ccccc2)CC1C (centres undefined) | – | – | 0 | – | – | – | – | – | – | – | – | 0 | – | – | 0 | >100 mg/kg | Activity [34]: 0; Activity [35]: 1; Activity [36]: 0
CCc1ccc(NC2=CC(=O)C(C(=O)OC)C(C)C2)cc1 (centres undefined) | 2 | – | – | – | 0 | 0 | 0 | – | 0 | – | – | – | – | – | – | <=100 mg kg-1 | Activity [37]: 0
COC(=O)C1C(O)=C/C(=N\CCc2ccccc2)CC1(C)C (centres undefined) | – | – | 0 | – | 0 | 0 | 0 | – | 0 | 0 | 0 | 0 | 0 | 1 | – | <=100 mg kg-1 | Activity [38]: 1; Activity [39]: 1
O=C1NC(=O)C(c2ccccc2)(c2ccccc2)N1 [PHENYTOIN] | – | 2 | – | > 3000 | – | – | – | 2 | – | – | – | – | – | – | – | – | ED50 (Rattus norvegicus [40]): > 100 mg/kg
